{
  "source": "ChEMBL document CHEMBL3813647",
  "about": "“Discovery of an Orally Active and Liver-Targeted Prodrug of 5-Fluoro-2'-Deoxyuridine for the Treatment of Hepatocellular Carcinoma” (J Med Chem, 2016)",
  "key": {"Liver [1]": {"system": "Liver", "assay": "(§1) Cmax in Sprague-Dawley rat liver assessed as (S)-2-((R)-(((2R,3S,5R)-5-(5-fluoro-2,4-dioxo-3,4-dihydropyrimidin-1(2H)-yl)-3-hydroxytetrahydrofuran-2-yl)methoxy)(2-methylbenzyloxy)phosphorylamino)propanoate formation at 52.17 mg/kg administered through oral gavage measured up to 24 hrs by HPLC-MS/MS analysis", "assay_type": "ADME, organism-based", "parameters": "dose 52.17 mg/kg, route oral", "settings": "in vivo", "method_in_brief": "(§2)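 Male Sprague-Dawley rats (220 ± 20 g), single gavage of 0.096 mmol/kg. FDUR was dosed in H2O; the prodrugs were dosed in 20% hydroxypropyl-β-cyclodextrin. n = 3 per time point, sampled at 0.25–24 h. Plasma (EDTA-K2, cardiac puncture) and freeze-clamped liver were homogenized in 20 mM EDTA-K2/70% MeOH. Analytes measured by HPLC-MS/MS in ESI negative mode.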"}, "Liver [2]": {"system": "Liver", "assay": "Cmax in Sprague-Dawley rat liver assessed as FDUR formation at 52.17 mg/kg administered through oral gavage measured up to 24 hrs by HPLC-MS/MS analysis", "assay_type": "ADME, organism-based", "parameters": "dose 52.17 mg/kg, route oral", "settings": "in vivo", "method_in_brief": "as §2"}, "Liver [3]": {"system": "Liver", "assay": "Cmax in Sprague-Dawley rat liver assessed as 5-FU formation at 52.17 mg/kg administered through oral gavage measured up to 24 hrs by HPLC-MS/MS analysis", "assay_type": "ADME, organism-based", "parameters": "dose 52.17 mg/kg, route oral", "settings": "in vivo", "method_in_brief": "as §2"}, "Liver [4]": {"system": "Liver", "assay": "Cmax in Sprague-Dawley rat liver assessed as FdUMP formation at 52.17 mg/kg administered through oral gavage measured up to 24 hrs by HPLC-MS/MS analysis", "assay_type": "ADME, organism-based", "parameters": "dose 52.17 mg/kg, route oral", "settings": "in vivo", "method_in_brief": "as §2"}, "Liver [5]": {"system": "Liver", "assay": "as §1, with “AUC (infinity)” for “Cmax”", "assay_type": "ADME, organism-based", "parameters": "dose 52.17 mg/kg, route oral, time infinity", "settings": "in vivo", "method_in_brief": "as §2"}, "Liver [6]": {"system": "Liver", "assay": "AUC (infinity) in Sprague-Dawley rat liver assessed as FDUR formation at 52.17 mg/kg administered through oral gavage measured up to 24 hrs by HPLC-MS/MS analysis", "assay_type": "ADME, organism-based", "parameters": "dose 52.17 mg/kg, route oral, time infinity", "settings": "in vivo", "method_in_brief": "as §2"}, "Liver [7]": {"system": "Liver", "assay": "AUC (infinity) in Sprague-Dawley rat liver assessed as FdUMP formation at 52.17 mg/kg administered through oral gavage measured up to 24 hrs by HPLC-MS/MS analysis", "assay_type": "ADME, organism-based", "parameters": "dose 52.17 mg/kg, route oral, time infinity", "settings": "in vivo", "method_in_brief": "as §2"}, "[8]": {"assay": "Ratio of FDUR AUC (infinity) in Sprague-Dawley rat liver to FDUR AUC (infinity) in Sprague-Dawley rat plasma at 52.17 mg/kg administered through oral gavage", "assay_type": "ADME, organism-based", "settings": "other tissue"}, "Liver [9]": {"system": "Liver", "assay": "(§3) Drug metabolism in Sprague-Dawley rat liver S9 fraction assessed as (S)-2-((R)-(((2R,3S,5R)-5-(5-fluoro-2,4-dioxo-3,4-dihydropyrimidin-1(2H)-yl)-3-hydroxytetrahydrofuran-2-yl)methoxy)(2-methylbenzyloxy)phosphorylamino)propanoate formation at 20 ug/mL after 20 mins by HPLC-MS/MS analysis", "assay_type": "ADME, subcellular", "settings": "s9, 20 min, TDE = time-dependent effect", "method_in_brief": "(§4)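 Rat liver S9 (10 mg/mL) incubated with compound at 20 μg/mL. Parent, intermediate A and FdUMP followed over time by HPLC-MS/MS. Negative control run without NADPH.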"}, "Liver [10]": {"system": "Liver", "assay": "Drug metabolism in Sprague-Dawley rat liver S9 fraction assessed as FdUMP formation at 20 ug/mL preincubated for 5 mins followed by NADPH addition measured at 20 mins by HPLC-MS/MS analysis", "assay_type": "ADME, subcellular", "settings": "s9, 20 min", "method_in_brief": "as §4"}, "Liver [11]": {"system": "Liver", "assay": "as §3, with “analysis in absence of NADPH” for “analysis”", "assay_type": "ADME", "settings": "s9, 20 min", "method_in_brief": "as §4"}, "Liver [12]": {"system": "Liver", "assay": "Drug metabolism in Sprague-Dawley rat liver assessed as o-methylhippuric acid formation", "assay_type": "ADME, tissue-based"}, "[13]": {"assay": "Cytotoxicity against human SMMC7721 cells assessed as reduction in cell viability after 72 hrs by MTT assay", "assay_type": "functional, cell-based", "settings": "SMMC-7721, 72 h", "method_in_brief": "(§5)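 Cells in RPMI-1640 with 10% FBS, seeded at 4 × 10³ per well and attached for 24 h. Compound (DMSO ≤0.5% final) added for 72 h at 37 °C, 5% CO2. Viability read by MTT. IC50 set against 0.5% DMSO-treated cells taken as 100% viable. Mean of two independent experiments, each run in triplicate.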"}, "[14]": {"assay": "Cytotoxicity against human LO2 cells assessed as reduction in cell viability after 72 hrs by MTT assay", "assay_type": "cell-based", "settings": "L02, 72 h", "method_in_brief": "as §5"}, "[15]": {"assay": "Half life in human plasma by HPLC-MS/MS analysis", "assay_type": "ADME, cell-free", "method_in_brief": "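Compound at 1 μg/mL final in dog or human plasma, 37 °C. Sampled at 0–24 h and quenched with ice-cold MeOH containing internal standard. Parent measured by LC-MS/MS in ESI negative mode; t1/2 calculated from percent remaining versus 0 h.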"}, "Mus musculus [16]": {"system": "Mus musculus", "assay": "Toxicity in KM mouse assessed as weight loss at 2 to 3 mg/kg, administered through oral gavage after 1 to 5 days", "assay_type": "organism-based", "settings": "in vivo, in the assay text read “2 to 3 g/kg” for “2 to 3 mg/kg”", "method_in_brief": "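Female KM mice (20 2 g), fasted overnight, 5 per group. Single oral gavage at 2 or 3 g/kg in 57% hydroxypropyl-β-cyclodextrin. Watched continuously for 4 h, intermittently to 24 h, then occasionally to day 15 for weight, appetite and behaviour. Mean body weight change tracked days 1–15. Organs examined macroscopically at sacrifice on day 15.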"}, "H22 [17]": {"system": "H22", "assay": "Antitumor activity against mouse H22 cells implanted in KM mouse assessed as tumor growth inhibition at 65 mg/kg administered daily through oral gavage after 8 days", "assay_type": "functional", "settings": "192 h", "method_in_brief": "(§6)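 Syngeneic H22 hepatoma: 2 × 10⁶ cells injected s.c. in the axilla (0.9% saline) of female KM mice, n = 10 per group. From day 2, daily oral gavage for 8 days. Test agent given in 35% PEG400; sorafenib suspended in 0.5% CMC-Na. Tumor weight taken on day 8; inhibition rate calculated versus the vehicle group.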"}, "H22 [18]": {"system": "H22", "assay": "Antitumor activity against mouse H22 cells implanted in KM mouse assessed as tumor growth inhibition at 130 mg/kg administered daily through oral gavage after 8 days", "assay_type": "functional", "settings": "192 h", "method_in_brief": "as §6"}, "H22 [19]": {"system": "H22", "assay": "Antitumor activity against mouse H22 cells implanted in KM mouse assessed as tumor growth inhibition at 260 mg/kg administered daily through oral gavage after 8 days", "assay_type": "functional", "settings": "192 h", "method_in_brief": "as §6"}, "Mus musculus [20]": {"system": "Mus musculus", "assay": "Toxicity in KM mouse implanted with mouse H22 cells assessed as body weight level at 260 mg/kg administered daily through oral gavage after 8 days (reference value: 21.7 to 22.3 g)", "assay_type": "organism-based", "settings": "in vivo, 192 h"}, "Plasma [21]": {"system": "Plasma", "assay": "Cmax in Sprague-Dawley rat plasma assessed as FDUR formation at 52.17 mg/kg administered through oral gavage measured up to 24 hrs by HPLC-MS/MS analysis", "assay_type": "ADME, organism-based", "parameters": "dose 52.17 mg/kg, route oral", "settings": "in vivo", "method_in_brief": "as §2"}, "Plasma [22]": {"system": "Plasma", "assay": "Cmax in Sprague-Dawley rat plasma assessed as (S)-2-((R)-(((2R,3S,5R)-5-(5-fluoro-2,4-dioxo-3,4-dihydropyrimidin-1(2H)-yl)-3-hydroxytetrahydrofuran-2-yl)methoxy)(2-methylbenzyloxy)phosphorylamino) propanoate formation at 52.17 mg/kg administered through oral gavage measured up to 24 hrs by HPLC-MS/MS analysis", "assay_type": "ADME, organism-based", "parameters": "dose 52.17 mg/kg, route oral", "settings": "in vivo", "method_in_brief": "as §2"}, "Mus musculus [23]": {"system": "Mus musculus", "assay": "Toxicity in KM mouse assessed as damage to heart at 2 to 3 g/kg, administered through oral gavage after 15 days", "settings": "in vivo, 360 h"}, "Mus musculus [24]": {"system": "Mus musculus", "assay": "Toxicity in KM mouse assessed as damage to spleen at 2 to 3 g/kg, administered through oral gavage after 15 days", "settings": "in vivo, 360 h"}, "Mus musculus [25]": {"system": "Mus musculus", "assay": "Toxicity in KM mouse assessed as damage to kidney at 2 to 3 g/kg, administered through oral gavage after 15 days", "settings": "in vivo, 360 h"}},
  "data": [
    {"smiles": "Cc1ccccc1CO[P@](=O)(N[C@@H](C)C(=O)OC(C)C)OC[C@H]1O[C@@H](n2cc(F)c(=O)[nH]c2=O)C[C@@H]1O", "values": [
      {"measurement": "Cmax", "setting": "Liver [1]", "result": 3673, "unit": "ng/g"},
      {"measurement": "Cmax", "setting": "Liver [2]", "result": 747, "unit": "ng/g"},
      {"measurement": "Cmax", "setting": "Liver [3]", "result": 139, "unit": "ng/g"},
      {"measurement": "Cmax", "setting": "Liver [4]", "result": 340, "unit": "ng/g"},
      {"measurement": "AUC", "setting": "Liver [5]", "result": 5509, "unit": "ng·h/g"},
      {"measurement": "AUC", "setting": "Liver [6]", "result": 1541, "unit": "ng·h/g"},
      {"measurement": "AUC", "setting": "Liver [7]", "result": 543, "unit": "ng·h/g"},
      {"measurement": "Ratio AUC", "setting": "[8]", "result": 59.3},
      {"measurement": "Drug metabolism", "setting": "Liver [9]", "result": "tde"},
      {"measurement": "Drug metabolism", "setting": "Liver [10]", "result": "metabolite_detected"},
      {"measurement": "Drug metabolism", "setting": "Liver [11]", "result": "metabolite_detected"},
      {"measurement": "Drug metabolism", "setting": "Liver [12]", "result": "metabolite_detected"},
      {"measurement": "IC50", "setting": "[13]", "result": 250, "unit": "µM"},
      {"measurement": "IC50", "setting": "[14]", "result": 412, "unit": "µM"},
      {"measurement": "half-life", "setting": "[15]", "result": "> 24", "unit": "h"},
      {"measurement": "Activity", "setting": "Mus musculus [16]", "result": "Non-toxic"},
      {"measurement": "inhibition in vivo at 65 mg/kg", "setting": "H22 [17]", "result": 44.2, "unit": "%"},
      {"measurement": "inhibition in vivo at 130 mg/kg", "setting": "H22 [18]", "result": 61.7, "unit": "%"},
      {"measurement": "inhibition in vivo at 260 mg/kg", "setting": "H22 [19]", "result": 72.5, "unit": "%"},
      {"measurement": "Activity", "setting": "Mus musculus [20]", "result": 22.3, "unit": "g"},
      {"measurement": "Cmax", "setting": "Plasma [21]", "result": 17, "unit": "ng/mL"},
      {"measurement": "Cmax", "setting": "Plasma [22]", "result": 234, "unit": "ng/mL"},
      {"measurement": "Activity", "setting": "Mus musculus [23]", "result": "Non-toxic"},
      {"measurement": "Activity", "setting": "Mus musculus [24]", "result": "Non-toxic"},
      {"measurement": "Activity", "setting": "Mus musculus [25]", "result": "Non-toxic"}
    ]}
  ]
}
